Measurements as given in ChEMBL document CHEMBL2380272, “Biological evaluation of bisbenzaldehydes against four Mycobacterium species” (Eur J Med Chem, 2013).
In brackets after ≈: the same amount, converted by molar mass.

Assays:
[1] = tested on: Mycobacterium tuberculosis; assay: Antimycobacterial activity against Mycobacterium tuberculosis H37Rv ATCC 27294 assessed as growth inhibition at 10 uM after 6 days by luciferase reporter gene assay relative to control; format: functional; conditions: H37Rv ATCC 27294, 144 h, read-out: GI
How it was run: (§1)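 Luminescent M. tb H37Rv (hsp60-driven luciferase) in 7H9 + 10% FCS was seeded at 50 000 RLU/mL. Compounds were tested at 10, 1 and 0.1 µM from 10 mM DMSO stocks. After 6 days, luminescence was read with 1% n-decanal. Growth inhibition (%) was expressed against untreated culture, with triplicates.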

[2] = Cytotoxicity against human HepG2/C3A cells assessed as cell viability at 120 uM after 24 hrs by neutral red uptake assay relative to control; format: cell-based; conditions: read-out: Activity
How it was run: (§2)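 C3A cells grown in DMEM + 10% FCS, 40 000 cells/well, recovered overnight at 37 °C, 5% CO2. Exposed 24 h to serial dilutions in DMEM + 10% FCS from 18 mM DMSO stocks, DMSO limited to 1%. Neutral red added for 3 h, cells washed, dye extracted with ethanol/acetic acid (50%/1%), OD read at 540 nm with 620 nm reference. Viability expressed as % of untreated cells.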

[3] = tested on: Salmonella typhimurium; assay: Genotoxicity in recombinant Salmonella typhimurium TA104 expressing Vibrio fisheri luxabcd genes under transcriptional control of recN2-4 promoter assessed as concentration required to cause DNA damage measured every 5 mins for 4 hrs by vitotox assay in presence of S9 fraction; format: toxicity, organism-based; conditions: salmonella enterica subsp. enterica serovar typhimurium, s9, 4 h
How it was run: (§3)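 VITOTOX genox strain TA104 recN2-4 (recN promoter driving lux). Grown 16 h at 36 °C in poor LB, diluted 125-fold and shaken 1 h, then diluted 10-fold; rat aroclor S9 added for +S9 runs. Incubated at 30 °C with light read every 5 min for 4 h. Signal/noise = exposed over unexposed light. Highest concentration tested 10 µM.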

[4] = Antimycobacterial activity against Mycobacterium avium subsp. avium ATCC 15769 assessed as growth inhibition after 6 days by luciferase reporter gene assay; format: functional; conditions: ATCC 15769, 144 h
How it was run: (§4)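 Mycobacteria carrying the pSMT1 luciferase reporter plasmid. Compounds came from 10 mM DMSO stocks and were serially diluted in 7H9 + 10% FCS. Thawed bacteria were filtered, recovered 1 h at 37 °C, then added at 50 000 RLU/mL. After 6 days of culture, light was read for 10 s after adding 1% n-decanal. Triplicates were run, and MIC50 was the concentration giving 50% growth inhibition.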

[5] = Potency index, ratio of MIC50 for Mycobacterium avium subsp. avium ATCC 15769 to MIC50 for Mycobacterium bovis AN5; format: functional
[6] = tested on: Mycobacterium tuberculosis; assay: Antimycobacterial activity against Mycobacterium tuberculosis H37Rv infected in mouse J774.A1 cells at 1 MOI assessed as intracellular bacterial growth inhibition at 0.1 uM after 1 hr by luciferase reporter gene assay relative to control; format: functional; conditions: J774.A1, 1 h, read-out: GI
[7] = Potency index, ratio of MIC50 for Mycobacterium avium subsp. paratuberculosis ATCC 19698 to MIC50 for Mycobacterium bovis AN5; format: functional
[8] = Cytotoxicity against human HepG2/C3A cells assessed as cell viability at 180 uM after 24 hrs by neutral red uptake assay relative to control; format: cell-based; conditions: read-out: Activity; how it was run: as §2
[9] = tested on: Mycobacterium ulcerans; assay: Antimycobacterial activity against Mycobacterium ulcerans 1615 assessed as growth inhibition after 6 days by luciferase reporter gene assay; format: functional; conditions: Mycobacterium ulcerans, 1615, 144 h
How it was run: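 M. ulcerans 1615 carrying pSMT1 luciferase reporter plasmid, stock grown as surface pellicle on Sauton medium, cultured at 32 °C. Serial compound dilutions in 7H9 + 10% FCS from 10 mM DMSO stocks, tested in triplicate. Filtered bacteria added at 50 000 RLU/mL. After 6 days, wells collected and washed with PBS, 1% n-decanal in ethanol added, light read over 10 s. MIC50 = concentration giving 50% inhibition versus untreated.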

[10] = tested on: Mycobacterium tuberculosis; assay: Antimycobacterial activity against Mycobacterium tuberculosis H37Rv infected in mouse J774.A1 cells at 1 MOI assessed as intracellular bacterial growth inhibition at 10 uM after 1 hr by luciferase reporter gene assay relative to control; format: functional; conditions: J774.A1, 1 h, read-out: GI
[11] = tested on: Mycobacterium avium subsp. paratuberculosis; assay: Antimycobacterial activity against Mycobacterium avium subsp. paratuberculosis ATCC 19698 assessed as growth inhibition after 6 days by luciferase reporter gene assay; format: functional; conditions: ATCC 19698, 144 h; how it was run: as §4
[12] = tested on: Mycobacterium tuberculosis; assay: Antimycobacterial activity against Mycobacterium tuberculosis H37Rv ATCC 27294 assessed as growth inhibition after 6 days by luciferase reporter gene assay; format: functional; conditions: H37Rv ATCC 27294, 144 h; how it was run: as §4
[13] = Toxicity in recombinant Salmonella typhimurium TA104 expressing luxabcd genes under transcriptional control of constitutive pr1 promoter assessed as concentration required to reduce cell viability measured every 5 mins for 4 hrs by vitotox assay in presence of S9 fraction; format: organism-based; conditions: salmonella enterica subsp. enterica serovar typhimurium; read-out: Activity
How it was run: (§5)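 Cytox strain TA104 pr1 (constitutive promoter driving lux), run alongside the genox strain. Grown in poor LB at 36 °C for 16 h, diluted 125-fold and shaken 1 h, then diluted 10-fold, with or without aroclor-rat S9. Luminescence read at 30 °C every 5 min over 4 h; a drop in light signal indicates reduced viability. Top concentration 10 µM.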

[14] = Cytotoxicity against human HepG2/C3A cells assessed as cell viability at 60 uM after 24 hrs by neutral red uptake assay relative to control; format: cell-based; conditions: read-out: Activity; how it was run: as §2
[15] = tested on: Mycobacterium tuberculosis; assay: Antimycobacterial activity against Mycobacterium tuberculosis H37Rv infected in mouse J774.A1 cells at 1 MOI assessed as intracellular bacterial growth inhibition at 1 uM after 1 hr by luciferase reporter gene assay relative to control; format: functional; conditions: J774.A1, 1 h, read-out: GI
[16] = tested on: Mycobacterium tuberculosis; assay: Antimycobacterial activity against Mycobacterium tuberculosis H37Rv ATCC 27294 assessed as growth inhibition at 1 uM after 6 days by luciferase reporter gene assay relative to control; format: functional; conditions: H37Rv ATCC 27294, 144 h, read-out: GI; how it was run: as §1
[17] = Selectivity index, ratio of NI50 for human HepG2/C3A cells to MIC50 for Mycobacterium tuberculosis H37Rv ATCC 27294; format: functional
[18] = tested on: Salmonella typhimurium; assay: Toxicity in recombinant Salmonella typhimurium TA104 expressing luxabcd genes under transcriptional control of constitutive pr1 promoter assessed as concentration required to reduce cell viability measured every 5 mins for 4 hrs by vitotox assay in absence of S9 fraction; format: organism-based; conditions: salmonella enterica subsp. enterica serovar typhimurium; how it was run: as §5
[19] = tested on: Mycobacterium tuberculosis; assay: Antimycobacterial activity against Mycobacterium tuberculosis H37Rv ATCC 27294 assessed as growth inhibition at 0.1 uM after 6 days by luciferase reporter gene assay relative to control; format: functional; conditions: H37Rv ATCC 27294, 144 h, read-out: GI; how it was run: as §1
[20] = tested on: Salmonella typhimurium; assay: Genotoxicity in recombinant Salmonella typhimurium TA104 expressing Vibrio fisheri luxabcd genes under transcriptional control of recN2-4 promoter assessed as concentration required to cause DNA damage measured every 5 mins for 4 hrs by vitotox assay in absence of S9 fraction; format: toxicity, organism-based; conditions: salmonella enterica subsp. enterica serovar typhimurium; how it was run: as §3
[21] = Genotoxicity in human HepG2/C3A cells assessed as DNA fragmentation at 0.5 mM after 24 hrs by alkaline comet assay (reference value: 6.65%); format: toxicity, cell-based; conditions: 500 µM
[22] = Genotoxicity in human HepG2/C3A cells assessed as DNA fragmentation at 0.75 mM after 24 hrs by alkaline comet assay (reference value: 6.65%); format: toxicity, cell-based; conditions: 750 µM

SMILES | inhibition of growth at 10 µM [1] [%] | viability at 24 h, 120 µM [2] [%] | Activity [3] [µM] | MIC50 [4] [µM] | Ratio [5] | intracellular bacterial growth inhibition at 0.1 µM [6] [%] | Ratio [7] | viability at 24 h, 180 µM [8] [%] | MIC50 [9] [µM] | intracellular bacterial growth inhibition at 10 µM [10] [%] | MIC50 [11] [µM] | MIC50 [12] [µM] | MCC at 4 h [13] [µM] | viability at 24 h, 60 µM [14] [%] | percent inhibition of intracellular bacterial growth at 1 µM [15] [%] | inhibition of growth at 1 µM [16] [%] | Selectivity Index [17] | Activity [18] [µM] | inhibition of growth at 0.1 µM [19] [%] | Activity [20] [µM] | also measured
O=Cc1ccc(OCCCCCCCCCOc2ccc(C=O)cc2)cc1 | 98 | 93 | > 10 | 5.32 (≈ 1.96 µg/mL) | 5 | -0.5 | 5 | 75.7 | > 10 | 62.1 | 5.95 (≈ 2.19 µg/mL) | 0.95 (≈ 0.35 µg/mL) | > 10 | 100 | 45.7 | 59 | >189.5 | > 10 | 11 | > 10 | 
O=Cc1ccc(OCCCCCOc2ccc(C=O)cc2)cc1 | 95 | 72.6 | > 10 | 7.32 (≈ 2.29 µg/mL) |  | 0.2 |  | 45.6 | > 10 | 46.8 | 8.69 (≈ 2.71 µg/mL) | 1.63 (≈ 0.509 µg/mL) | > 10 | 90.4 | 38.1 | 39 | >110.4 | > 10 | < 10 | > 10 | 
O=Cc1ccc(OCCCCCCCCOc2ccc(C=O)cc2)cc1 | 99 | 95.3 | > 10 | 5.36 (≈ 1.9 µg/mL) | 5 | 0.6 | 5 | 69 | > 10 | 58.7 | 5.83 (≈ 2.07 µg/mL) | 0.85 (≈ 0.301 µg/mL) | > 10 | 97.9 | 42.9 | 64 | >211.8 | > 10 | 13 | > 10 | 
O=Cc1ccc(OCCCCCCCCCCCOc2ccc(C=O)cc2)cc1 | 100 | 94.1 | > 10 | 4.96 (≈ 1.97 µg/mL) | 5 | 5.2 | 5 | 75.4 | 9.82 (≈ 3.89 µg/mL) | 69.4 | 4.23 (≈ 1.68 µg/mL) | 0.64 (≈ 0.254 µg/mL) | > 10 | 93.3 | 48.2 | 73 | >281.3 | > 10 | 25 | > 10 | 
O=Cc1ccc(OCCCCCCOc2ccc(C=O)cc2)cc1 | 99 | 85.9 | > 10 | 6.18 (≈ 2.02 µg/mL) | 5 | 3.2 | 5 | 59.3 | > 10 | 52.6 | 6.56 (≈ 2.14 µg/mL) | 0.83 (≈ 0.271 µg/mL) | > 10 | 93.4 | 46.6 | 65 | >216.9 | > 10 | 15 | > 10 | 
O=Cc1ccc(OCCCCCCCOc2ccc(C=O)cc2)cc1 | 99 | 78.9 | > 10 | 5.12 (≈ 1.74 µg/mL) | 5 | -1.2 | 5 | 53.4 | > 10 | 55 | 5.05 (≈ 1.72 µg/mL) | 0.85 (≈ 0.289 µg/mL) | > 10 | 100 | 43.3 | 62 | >211.8 | > 10 | 13 | > 10 | 
CCOS(C)(=O)=O [METHANESULFONIC ACID ETHYL ESTER] |  |  |  |  |  |  |  |  |  |  |  |  |  |  |  |  |  |  |  |  | Activity [21]: 63.44%; Activity [22]: 65.15%
O=Cc1ccc(OCCCCCCCCCCOc2ccc(C=O)cc2)cc1 | 100 | 96.6 | > 10 | 5.61 (≈ 2.15 µg/mL) | 5 | 11.1 | 5 | 72.8 | > 10 | 60.9 | 5.45 (≈ 2.08 µg/mL) | 0.77 (≈ 0.295 µg/mL) | > 10 | 97.7 | 39.6 | 71 | >233.8 | > 10 | 20 | > 10 | 
